In ChEMBL document CHEMBL4251564, “Development of noviomimetics that modulate molecular chaperones and manifest neuroprotective effects” (Eur J Med Chem, 2018):
Activity calls are given as the source filed them. The rule behind the calls is not given here.

How the values were obtained:
Type in all cases: cell-based
[1] = species: Rattus norvegicus; test: Inhibition of HSP90 in rat 50B11 cells assessed as increase in Hsp70 protein expression at 1 uM after 24 hrs by immunoblot assay
How it was run: (§1)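 Nontransfected 50B11 cells exposed 24 h to compound, with DMSO as negative control. Hsp70 detected by immunoblot; densitometry reports fold induction over DMSO. Mean ±SEM, n >2.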

[2] = species: Rattus norvegicus; test: Inhibition of HSP90 in rat 50B11 cells assessed as decrease in c-jun protein expression at 1 uM incubated for 24 hrs followed by 10% FBS exposure for 2 hrs by Western blot analysis
How it was run: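 50B11 cells held in serum-free medium 24 h to arrest cycle and lower c-Jun, then given vehicle or 1.0 μM compound for 24 h; c-Jun induced by 10% FBS medium for 2 h. Lysates immunoblotted for c-Jun with actin control; densitometry gives fold change normalized to serum-free-then-serum control. Mean ±SEM, n >2.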

[3] = species: Rattus norvegicus; test: Inhibition of HSP90 in rat 50B11 cells assessed as increase in Hsp70 protein expression at 0.03 to 3 uM after 24 hrs by immunoblot assay; how it was run: as §1
[4] = species: Rattus norvegicus; test: Inhibition of HSP90 in rat 50B11 cells transfected with human HSPA1A promoter assessed as induction of human Hsp70 expression at 10 to 1000 nM incubated for 16 hrs by luciferase reporter gene assay
[5] = species: Rattus norvegicus; test: Inhibition of HSP90 in rat 50B11 cells assessed as improvement in mitochondrial bioenergetics by measuring suppression of H2O2-induced reduction in oxygen consumption rate at 1 uM after 24 hrs by XF96 extracellular flux analyzer based method
How it was run: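 50B11 cells seeded in high-glucose DMEM with 10% FBS; after 12 h switched to high-glucose DMEM with 1% FBS plus 1.0 μM compound or DMSO for 24 h, then stressed with 0.5 mM H2O2 for 2 h. Intact-cell OCR and ECAR read on XF96 extracellular flux analyzer; maximal respiratory capacity from FCCP response; significance versus H2O2 alone, p<0.05.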

Row | Compound | inhibition [3] | inhibition [4] | further results
1 | COc1ccccc1COC1CCC(Oc2ccc(CCNC(C)=O)c(-c3cccc(F)c3)c2)CC1 (configuration not stated) |  |  | inhibition [1]: Active
2 | COc1cc(O[C@@H]2OC(C)(C)[C@H](OC)[C@@H](O)[C@H]2O)cc(-c2cccc(F)c2)c1CCNC(C)=O |  |  | inhibition [2]: Active
3 | CC(=O)NCCc1ccc(OC2CCC(OCc3ccccc3C)CC2)c(O)c1-c1cccc(F)c1 (configuration not stated) | Active |  | 
4 | CC(=O)Nc1cc2ccc(OCc3ccc(Cl)cc3)c(C)c2oc1=O |  | inactive | 
5 | CC(=O)NCCc1cc(C)c(OC2CCC(OCc3ccccc3C)CC2)cc1-c1cccc(F)c1 (configuration not stated) | inactive |  | 
6 | CC(=O)NCCc1ccc(O)cc1-c1cccc(F)c1 |  | inactive | 
7 | CC(=O)Nc1cc2ccc(O)c(C)c2oc1=O |  | inactive | 
8 | CC(=O)NCCc1ccc(OC2CCC(OCc3ccc(C(F)(F)F)cc3)CC2)cc1-c1cccc(F)c1 (configuration not stated) |  | Active | inhibition [1]: inactive
9 | CO[C@@H]1[C@@H](O)[C@@H](O)[C@H](Oc2cc(O)c(CCNC(C)=O)c(-c3cccc(F)c3)c2)OC1(C)C |  |  | inhibition [2]: Active
10 | CC(=O)NCCc1ccc(OC2CCC(OCc3ccc(Br)cc3)CC2)cc1-c1cccc(F)c1 (configuration not stated) |  | Active | 
11 | COc1cc(OC2CCC(OCc3ccc(Br)cc3)CC2)cc(-c2cccc(F)c2)c1CCNC(C)=O (configuration not stated) | Active |  | inhibition [2]: Active
12 | CC(=O)NCCc1ccc(OC2C=CC(OCc3ccc(Cl)cc3)CC2)cc1-c1cccc(F)c1 (configuration not stated) |  | Active | inhibition [1]: Active
13 | COc1cc(C)ccc1COC1CCC(Oc2ccc(CCNC(C)=O)c(-c3cccc(F)c3)c2)CC1 (configuration not stated) |  | Active | 
14 | CC(=O)NCCc1ccc(OC2CCC(OCc3ccccc3Cl)CC2)cc1-c1cccc(F)c1 (configuration not stated) |  | Active | inhibition [1]: Active
15 | CC(=O)Nc1cc2ccc(OCc3ccccc3Br)c(C)c2oc1=O |  | inactive | 
16 | COc1cc(Cl)ccc1COC1CCC(Oc2ccc(CCNC(C)=O)c(-c3cccc(F)c3)c2)CC1 (configuration not stated) |  | Active | inhibition [1]: inactive
17 | COc1cc(OC2CCC(OCc3ccc(Cl)cc3)CC2)cc(-c2cccc(F)c2)c1CCNC(C)=O (configuration not stated) | Active |  | inhibition [5]: Active; inhibition [2]: Active
18 | CC(=O)NCCc1ccc(OC2CCC(OCc3ccc4ccccc4c3)CC2)cc1-c1cccc(F)c1 (configuration not stated) |  | Active | 
19 | CC(=O)NCCc1cc(C)c(OC2CCC(OCc3ccccc3)CC2)cc1-c1cccc(F)c1 (configuration not stated) | inactive |  | 
20 | CC(=O)NCCc1ccc(OC2CCC(OCc3ccc(Cl)cc3)CC2)c(O)c1-c1cccc(F)c1 (configuration not stated) | Active |  | 
21 | CC(=O)NCCc1ccc(OC2CCC(OCc3ccc(Cl)cc3)CC2)cc1-c1cccc(F)c1 (configuration not stated) |  | Active | inhibition [1]: inactive
22 | COc1cccc(COC2CCC(Oc3ccc(CCNC(C)=O)c(-c4cccc(F)c4)c3)CC2)c1 (configuration not stated) |  | Active | 
23 | CC(=O)Nc1cc2ccc(OCc3ccccc3)c(C)c2oc1=O |  | inactive | 
24 | COc1ccccc1COC1CCC(Oc2cc(O)c(CCNC(C)=O)c(-c3cccc(F)c3)c2)CC1 (configuration not stated) | Active |  | inhibition [2]: Active
25 | CC(=O)NCCc1c(O)cc(OC2CCC(OCc3ccccc3)CC2)cc1-c1cccc(F)c1 (configuration not stated) | Active |  | inhibition [2]: Active
26 | CC(=O)NCCc1ccc(OC2CCC(OCc3ccccc3)CC2)c(O)c1-c1cccc(F)c1 (configuration not stated) | Active |  | 

Row | Compound | inhibition [3] | inhibition [4] | further results
27 | CO[C@@H]1[C@@H](O)[C@@H](O)[C@H](Oc2ccc(CCNC(C)=O)c(-c3cccc(F)c3)c2)OC1(C)C | Active |  | inhibition [5]: Active
28 | CC(=O)NCCc1ccc(OC2CCC(OCc3ccc(Br)cc3)CC2)c(O)c1-c1cccc(F)c1 (configuration not stated) | Active |  | inhibition [2]: Active
29 | CC(=O)NCCc1cc(C)c(OC2CCC(OCc3ccc(Br)cc3)CC2)cc1-c1cccc(F)c1 (configuration not stated) | inactive |  | 
30 | COc1ccccc1COC1CCC(Oc2cc(OC)c(CCNC(C)=O)c(-c3cccc(F)c3)c2)CC1 (configuration not stated) | Active |  | 
31 | CC(=O)NCCc1c(O)cc(OC2CCC(OCc3ccc(Cl)cc3)CC2)cc1-c1cccc(F)c1 (configuration not stated) | Active |  | 
32 | CC(=O)NCCc1ccc(OC2CCC(OCc3ccc(Cl)cc3Br)CC2)cc1-c1cccc(F)c1 (configuration not stated) |  | Active | 
33 | COc1ccccc1COc1ccc2cc(NC(C)=O)c(=O)oc2c1C |  | inactive | 
34 | CC(=O)NCCc1ccc(OC2CCC(OCc3ccc(Cl)cc3)[C@@H](O)[C@H]2O)cc1-c1cccc(F)c1 (some centres not stated) |  | Active | inhibition [1]: Active
35 | CC(=O)NCCc1ccc(OC2CCC(OCc3ccccc3)CC2)cc1-c1cccc(F)c1 (configuration not stated) |  | Active | inhibition [5]: Active
36 | CO[C@@H]1[C@@H](O)[C@@H](O)[C@H](Oc2cc(-c3cccc(F)c3)c(CCNC(C)=O)cc2C)OC1(C)C | Active |  | 
37 | COc1ccccc1COC1CCC(Oc2ccc(CCNC(C)=O)c(-c3cccc(F)c3)c2O)CC1 (configuration not stated) | Active |  | 
38 | CC(=O)NCCc1ccc(OC2CCC(OCc3c(Cl)cccc3Cl)CC2)cc1-c1cccc(F)c1 (configuration not stated) |  | Active | inhibition [1]: inactive
39 | CC(=O)NCCc1ccc(OC2CCC(OCc3ccccc3F)CC2)cc1-c1cccc(F)c1 (configuration not stated) |  | Active | 
40 | COc1cc(OC2CCC(OCc3ccccc3C)CC2)cc(-c2cccc(F)c2)c1CCNC(C)=O (configuration not stated) | Active |  | 
41 | CC(=O)NCCc1ccc(OC2CCC(OCc3ccc(F)cc3)CC2)cc1-c1cccc(F)c1 (configuration not stated) |  | Active | 
42 | CC(=O)NCCc1ccc(OC2CCC(OCc3cccc(Cl)c3)CC2)cc1-c1cccc(F)c1 (configuration not stated) |  | Active | 
43 | CC(=O)NCCc1ccc(OC2CCC(OCc3ccc(C(C)(C)C)cc3)CC2)cc1-c1cccc(F)c1 (configuration not stated) |  | Active | 
44 | CC(=O)NCCc1ccc(OC2CCC(OCc3ccccc3Br)CC2)cc1-c1cccc(F)c1 (configuration not stated) |  | Active | inhibition [1]: Active
45 | CC(=O)NCCc1c(O)cc(OC2CCC(OCc3ccc(Br)cc3)CC2)cc1-c1cccc(F)c1 (configuration not stated) | Active |  | 
46 | CC(=O)NCCc1ccc(OC2CCC(OCc3ccccc3C)CC2)cc1-c1cccc(F)c1 (configuration not stated) |  | Active | 
47 | CC(=O)NCCc1c(O)cc(OC2CCC(OCc3ccccc3C)CC2)cc1-c1cccc(F)c1 (configuration not stated) | Active |  | 
48 | COc1ccc(COC2CCC(Oc3ccc(CCNC(C)=O)c(-c4cccc(F)c4)c3)CC2)cc1 (configuration not stated) |  | Active | 
49 | COc1ccccc1COC1CCC(Oc2cc(-c3cccc(F)c3)c(CCNC(C)=O)cc2C)CC1 (configuration not stated) | inactive |  | 
50 | CC(=O)NCCc1ccc(OC2CCC(OCc3ccc(C)cc3)CC2)cc1-c1cccc(F)c1 (configuration not stated) |  | Active | 
51 | COc1cc(OC2CCC(OCc3ccccc3)CC2)cc(-c2cccc(F)c2)c1CCNC(C)=O (configuration not stated) | Active |  | 
